From ChEMBL document CHEMBL2331476, “A novel semisynthetic flavonoid 7-O-galloyltaxifolin upregulates heme oxygenase-1 in RAW264.7 cells via MAPK/Nrf2 pathway” (J Med Chem, 2013)
The source made the active and inactive calls. No cut-off for these calls is given here.

Legend:
[1] = target: T1, Nuclear factor erythroid 2-related factor 2 (Mus musculus) (UniProt Q60795); test: Activation of Nrf2 in mouse RAW264.7 cells assessed as induction of Hmox1 mRNA expression at 50 uM after 6 hrs by real-time PCR analysis in presence of SB203580; format: cell-based
T1 sequence (whole entry): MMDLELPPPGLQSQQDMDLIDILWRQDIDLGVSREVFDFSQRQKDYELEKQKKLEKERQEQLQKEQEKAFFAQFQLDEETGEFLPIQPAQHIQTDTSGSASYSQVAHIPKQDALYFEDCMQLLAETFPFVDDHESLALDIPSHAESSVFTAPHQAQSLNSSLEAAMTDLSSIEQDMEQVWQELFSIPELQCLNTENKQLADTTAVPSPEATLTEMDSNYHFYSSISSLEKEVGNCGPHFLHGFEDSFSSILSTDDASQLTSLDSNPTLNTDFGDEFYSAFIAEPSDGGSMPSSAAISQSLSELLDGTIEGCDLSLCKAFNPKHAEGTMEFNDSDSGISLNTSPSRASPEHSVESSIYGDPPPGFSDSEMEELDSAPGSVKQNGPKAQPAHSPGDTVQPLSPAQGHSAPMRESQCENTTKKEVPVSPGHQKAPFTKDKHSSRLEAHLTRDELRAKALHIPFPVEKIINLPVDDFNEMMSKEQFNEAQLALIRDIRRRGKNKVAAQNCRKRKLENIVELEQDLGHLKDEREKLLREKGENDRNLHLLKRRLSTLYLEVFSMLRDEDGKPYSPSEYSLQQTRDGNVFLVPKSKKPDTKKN
In short: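 Pretreatment 30 min with 0.1% DMSO, 15 μM PD98059, 15 μM SB203580 or 30 μM SP600125, then 50 μM agent for 6 h in serum-free medium. Hmox1 mRNA by TaqMan qPCR normalized to Gapdh, given as percent of agent-induced expression; mean ± SD of three experiments.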

[2] = target: Mitogen-activated protein kinase 9/10 (Mus musculus) (UniProt Q9WTU6+Q61831); test: Activation of JNK2/3 in mouse RAW264.7 cells assessed as phosphorylation at 50 uM after 30 mins by Western blotting analysis; format: cell-based
In short: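 Serum-starved RAW264.7 cells exposed in serum-free medium for 30 min to 4 h; 5 μM anisomycin for 30 min as positive control. Whole-cell lysates (30 μg/lane) blotted for JNKs dually phosphorylated at Thr183/Tyr185 and total JNKs, chemiluminescent detection.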

[3] = target: Mitogen-activated protein kinase 1 and 3 (ERK2 and ERK1) (Mus musculus) (UniProt P63085+Q63844); test: Activation of ERK1/2 in mouse RAW264.7 cells assessed as phosphorylation at 50 uM up to 3 hrs by Western blotting analysis; format: cell-based
In short: (§1)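 RAW264.7 cells (passage 5-25) seeded at 1 × 10⁵ cells/cm², serum-starved overnight, then exposed in serum-free medium for 30 min to 3 h; 0.1% DMSO vehicle; 75 ng/mL EGF for 30 min as positive control. Whole-cell lysates (20 μg/lane) on 10% SDS-PAGE, blotted for phospho-ERK1 (Thr202/Tyr204), phospho-ERK2 (Thr185/Tyr187) and total ERK1/2, chemiluminescent detection.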

[4] = target: Mitogen-activated protein kinase 3 (Mus musculus) (UniProt Q63844); test: Activation of ERK1 in mouse RAW264.7 cells assessed as phosphorylation at Thr202/Tyr204 at 50 uM after 30 mins by Western blotting analysis; format: cell-based; in short: as §1
[5] = target: T1, Nuclear factor erythroid 2-related factor 2 (Mus musculus); test: Activation of Nrf2 in mouse RAW264.7 cells assessed as induction of Hmox1 mRNA expression at 50 uM after 6 hrs by real-time PCR analysis in presence of […] N-acetyl-L-cysteine; format: cell-based
[6] = target: T1, Nuclear factor erythroid 2-related factor 2 (Mus musculus); test: Activation of Nrf2 in mouse RAW264.7 cells assessed as reduction of KEAP1 protein level at 10 to 50 uM after 6 hrs by Western blotting analysis; format: cell-based
In short: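 Whole-cell lysates (20 μg/lane) from serum-starved RAW264.7 cells given 10-50 μM for 6 h or 50 μM for 1-6 h in serum-free medium, 0.1% DMSO vehicle. Keap1 and actin detected by chemiluminescent Western blot; Keap1 band intensity normalized to actin, mean of three experiments.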

[7] = target: T1, Nuclear factor erythroid 2-related factor 2 (Mus musculus); test: Activation of Nrf2 in mouse RAW264.7 cells assessed as nuclear accumulation at 25 uM after 3 hrs by Western blotting analysis; format: cell-based
In short: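 Serum-starved RAW264.7 cells treated 30 min to 3 h (10-50 μM for 3 h, or 50 μM time course); 0.1% DMSO control, 50 μM quercetin positive control. Cytosolic fraction from hypotonic HEPES pH 7.9 buffer with 0.1% NP-40; nuclear fraction by 420 mM NaCl extraction. 30 μg/lane blotted for Nrf2 and actin; Nrf2/actin densitometry, mean of three experiments.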

[8] = target: T1, Nuclear factor erythroid 2-related factor 2 (Mus musculus); test: Activation of Nrf2 in mouse RAW264.7 cells assessed as nuclear accumulation at 50 uM after 3 hrs by Western blotting analysis; format: cell-based
In short: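 RAW264.7 cells (passage 5−25) seeded at 1 × 10⁵ cells/cm², switched to serum-free medium after 8 h, left overnight, then treated 3 h in serum-free medium; 0.1% DMSO vehicle control. Cells were swollen in hypotonic HEPES/NP-40 buffer for the cytosolic fraction and nuclei extracted in high-salt buffer. Blots loaded 30 μg/lane, Nrf2 densitometry normalized to actin, mean of three experiments.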

[9] = target: T1, Nuclear factor erythroid 2-related factor 2 (Mus musculus); test: Activation of Nrf2 in mouse RAW264.7 cells assessed as upregulation of HO1 protein expression at 25 uM after 6 hrs by Western blotting analysis; format: cell-based
In short: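 HO-1 protein in whole-cell lysates (20 μg/lane) of serum-starved RAW264.7 cells after 6 h at 10-50 μM or 50 μM for 1-6 h in serum-free medium, 0.1% DMSO control. Chemiluminescent Western blot; HO-1 densitometry normalized to actin, mean of three experiments.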

RAW264.7 [10] = test: Drug metabolism in mouse RAW264.7 cells assessed as 7-O-galloylquercetin level at 50 uM after 6 hrs by HPLC/ESI-QqTOF/MS analysis; format: ADME, cell-based; conditions: raw264.7, 6 h
In short: (§2)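 Cells given 50 μM for up to 6 h, then scraped, washed twice in PBS and sonicated in methanol with 5% acetic acid. Supernatant analysed by UPLC on a phenyl column (water/1% acetic acid/methanol to methanol gradient, 35 °C) with negative ESI-QqTOF MS. Contents expressed as nmol per 10⁶ cells.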

RAW264.7 [11] = test: Stability in mouse RAW264.7 cells assessed as gallic acid level at 50 uM after 6 hrs by HPLC/MS analysis; format: ADME, cell-based; conditions: raw264.7, 6 h
RAW264.7 [12] = test: Drug uptake in mouse RAW264.7 cells measured per 10^6 cells at 50 uM after 3 hrs; format: ADME, cell-based; conditions: raw264.7, 3 h; in short: as §2
RAW264.7 [13] = test: Induction of ROS generation in mouse RAW264.7 cells at 50 uM after 2 hrs by flow cytometric analysis; format: functional
In short: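 Serum-starved RAW264.7 cells treated 2 h at 10-50 μM; 100 μM TBHP for 30 min as positive control. Medium replaced, cells loaded with 10 μM carboxy-H₂DCFDA for 15 min at 37 °C. Flow cytometry (488 nm excitation, 525 nm emission, 10,000 events) gave percentage of cells with raised ROS; mean ± SD of three experiments.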

Chain of Mitogen-activated protein kinase 1 and 3 (ERK2 and ERK1) (Mus musculus) (P63085 whole entry, looked up): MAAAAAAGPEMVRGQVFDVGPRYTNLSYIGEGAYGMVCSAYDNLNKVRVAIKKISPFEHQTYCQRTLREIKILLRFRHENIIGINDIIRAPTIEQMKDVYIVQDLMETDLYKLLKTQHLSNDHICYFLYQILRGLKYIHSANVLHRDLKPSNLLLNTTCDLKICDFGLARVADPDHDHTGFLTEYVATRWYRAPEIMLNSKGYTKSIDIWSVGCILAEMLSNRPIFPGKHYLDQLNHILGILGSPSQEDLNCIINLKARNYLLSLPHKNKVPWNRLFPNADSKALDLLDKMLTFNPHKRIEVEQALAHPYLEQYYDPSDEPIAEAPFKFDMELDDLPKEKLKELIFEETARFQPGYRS
Chain of Mitogen-activated protein kinase 1 and 3 (ERK2 and ERK1) (Mus musculus) (Q63844 whole entry, looked up): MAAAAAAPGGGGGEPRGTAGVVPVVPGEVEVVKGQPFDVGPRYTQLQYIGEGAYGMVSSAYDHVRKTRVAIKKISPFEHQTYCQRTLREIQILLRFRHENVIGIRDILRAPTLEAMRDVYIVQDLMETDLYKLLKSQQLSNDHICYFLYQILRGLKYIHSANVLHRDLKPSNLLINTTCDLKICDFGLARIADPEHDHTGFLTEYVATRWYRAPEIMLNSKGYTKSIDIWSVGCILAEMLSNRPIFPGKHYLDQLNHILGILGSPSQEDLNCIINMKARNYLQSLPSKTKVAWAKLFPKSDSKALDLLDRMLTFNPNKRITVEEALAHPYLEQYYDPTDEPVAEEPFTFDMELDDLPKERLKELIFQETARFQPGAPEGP
Chain of Mitogen-activated protein kinase 9/10 (Mus musculus) (Q61831 whole entry, looked up): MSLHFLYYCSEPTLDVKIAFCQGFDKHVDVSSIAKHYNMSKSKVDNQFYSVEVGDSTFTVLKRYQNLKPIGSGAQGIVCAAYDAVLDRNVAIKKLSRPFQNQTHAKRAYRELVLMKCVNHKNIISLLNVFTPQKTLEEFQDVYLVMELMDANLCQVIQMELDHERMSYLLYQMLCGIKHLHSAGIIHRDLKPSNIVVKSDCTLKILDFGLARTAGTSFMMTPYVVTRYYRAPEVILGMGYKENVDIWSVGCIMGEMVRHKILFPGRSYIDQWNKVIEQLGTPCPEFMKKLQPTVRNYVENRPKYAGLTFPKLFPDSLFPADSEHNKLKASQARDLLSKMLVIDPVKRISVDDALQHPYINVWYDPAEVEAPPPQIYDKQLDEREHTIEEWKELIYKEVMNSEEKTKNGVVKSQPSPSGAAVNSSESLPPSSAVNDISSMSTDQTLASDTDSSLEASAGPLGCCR
Chain of Mitogen-activated protein kinase 9/10 (Mus musculus) (Q9WTU6 whole entry, looked up): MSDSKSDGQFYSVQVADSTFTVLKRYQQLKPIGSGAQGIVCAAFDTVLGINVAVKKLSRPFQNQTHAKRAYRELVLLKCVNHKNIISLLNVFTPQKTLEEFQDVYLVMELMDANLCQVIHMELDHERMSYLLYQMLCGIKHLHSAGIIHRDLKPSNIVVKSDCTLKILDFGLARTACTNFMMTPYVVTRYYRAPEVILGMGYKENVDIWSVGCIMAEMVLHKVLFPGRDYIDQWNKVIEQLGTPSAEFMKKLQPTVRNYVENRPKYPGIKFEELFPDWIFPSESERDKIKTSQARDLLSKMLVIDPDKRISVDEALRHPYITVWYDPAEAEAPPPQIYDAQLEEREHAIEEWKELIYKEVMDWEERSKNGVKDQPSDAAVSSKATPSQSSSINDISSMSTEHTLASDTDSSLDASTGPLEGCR
Chain of Mitogen-activated protein kinase 3 (Mus musculus) (Q63844 whole entry): as the sequence (Q63844 whole entry, looked up) above

Activity [1]: inactive
Activity [2]: Active
Activity [3]: inactive
Activity [4]: Active
Activity [5]: inactive
Activity [6]: Dose-dependent effect
Activity [7]: Active
Activity [8]: Active
fold change (FC) [9]: 1.6
Drug metabolism (RAW264.7 [10]): Active
Stability (RAW264.7 [11]): Stable
Drug uptake (RAW264.7 [12]): 1.03 nmol
SMILES: O=C(Oc1cc(O)c2c(c1)O[C@H](c1ccc(O)c(O)c1)[C@@H](O)C2=O)c1cc(O)c(O)c(O)c1
Activity (RAW264.7 [13]): 29%
